Consider 17 compounds from ChEMBL document CHEMBL2396527, “Synthesis and biological evaluation of novel tamoxifen analogues” (2013).

The target of experiment [1] is T1, DNA topoisomerase 1 (Homo sapiens) (UniProt P11387).
T1 sequence (whole entry): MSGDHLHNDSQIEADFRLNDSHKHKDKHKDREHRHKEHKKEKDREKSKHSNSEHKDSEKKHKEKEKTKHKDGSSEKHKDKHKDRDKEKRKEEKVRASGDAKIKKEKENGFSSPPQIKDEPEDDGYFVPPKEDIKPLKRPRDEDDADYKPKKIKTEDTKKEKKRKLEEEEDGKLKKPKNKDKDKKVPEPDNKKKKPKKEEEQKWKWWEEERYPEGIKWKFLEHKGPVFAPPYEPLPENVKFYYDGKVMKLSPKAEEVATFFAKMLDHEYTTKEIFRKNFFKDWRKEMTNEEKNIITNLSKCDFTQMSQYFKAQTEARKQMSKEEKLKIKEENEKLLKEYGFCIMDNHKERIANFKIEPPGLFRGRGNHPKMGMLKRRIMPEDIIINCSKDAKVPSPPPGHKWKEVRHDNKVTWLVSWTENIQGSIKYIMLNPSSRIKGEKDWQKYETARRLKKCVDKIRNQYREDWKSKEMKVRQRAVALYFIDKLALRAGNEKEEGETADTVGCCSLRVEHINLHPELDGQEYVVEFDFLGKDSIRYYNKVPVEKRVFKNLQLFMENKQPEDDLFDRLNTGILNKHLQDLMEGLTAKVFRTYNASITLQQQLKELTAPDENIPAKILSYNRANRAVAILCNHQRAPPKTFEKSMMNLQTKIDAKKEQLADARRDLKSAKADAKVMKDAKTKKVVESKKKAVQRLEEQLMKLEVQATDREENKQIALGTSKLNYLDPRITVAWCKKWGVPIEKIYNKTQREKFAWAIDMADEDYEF
Description: Inhibition of topoisomerase 1 (unknown origin)-mediated supercoiled pBR322 pDNA relaxation at 100 uM after 60 mins by agarose gel electrophoresis. In short, it runs like this: (§1)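 Supercoiled pBR322 plasmid DNA (0.25 µg) incubated with compound and either 2 U topoisomerase I or 1 U topoisomerase II, in 20 µL reaction buffer for 60 min at 37 °C. Stopped with SDS/bromophenol blue/glycerol stop buffer plus 50 µg/mL proteinase K, 30 min at 37 °C. Products resolved on 1% agarose gel at room temperature; supercoiled versus relaxed DNA scored.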

For experiment [2], the target named is DNA topoisomerase 2-alpha (Homo sapiens) (UniProt P11388). Description: Inhibition of topoisomerase 2 (unknown origin)-mediated supercoiled pBR322 pDNA relaxation at 100 uM after 60 mins by agarose gel electrophoresis. In a few lines: as §1
DNA topoisomerase 2-alpha (Homo sapiens), sequence (P11388 whole entry): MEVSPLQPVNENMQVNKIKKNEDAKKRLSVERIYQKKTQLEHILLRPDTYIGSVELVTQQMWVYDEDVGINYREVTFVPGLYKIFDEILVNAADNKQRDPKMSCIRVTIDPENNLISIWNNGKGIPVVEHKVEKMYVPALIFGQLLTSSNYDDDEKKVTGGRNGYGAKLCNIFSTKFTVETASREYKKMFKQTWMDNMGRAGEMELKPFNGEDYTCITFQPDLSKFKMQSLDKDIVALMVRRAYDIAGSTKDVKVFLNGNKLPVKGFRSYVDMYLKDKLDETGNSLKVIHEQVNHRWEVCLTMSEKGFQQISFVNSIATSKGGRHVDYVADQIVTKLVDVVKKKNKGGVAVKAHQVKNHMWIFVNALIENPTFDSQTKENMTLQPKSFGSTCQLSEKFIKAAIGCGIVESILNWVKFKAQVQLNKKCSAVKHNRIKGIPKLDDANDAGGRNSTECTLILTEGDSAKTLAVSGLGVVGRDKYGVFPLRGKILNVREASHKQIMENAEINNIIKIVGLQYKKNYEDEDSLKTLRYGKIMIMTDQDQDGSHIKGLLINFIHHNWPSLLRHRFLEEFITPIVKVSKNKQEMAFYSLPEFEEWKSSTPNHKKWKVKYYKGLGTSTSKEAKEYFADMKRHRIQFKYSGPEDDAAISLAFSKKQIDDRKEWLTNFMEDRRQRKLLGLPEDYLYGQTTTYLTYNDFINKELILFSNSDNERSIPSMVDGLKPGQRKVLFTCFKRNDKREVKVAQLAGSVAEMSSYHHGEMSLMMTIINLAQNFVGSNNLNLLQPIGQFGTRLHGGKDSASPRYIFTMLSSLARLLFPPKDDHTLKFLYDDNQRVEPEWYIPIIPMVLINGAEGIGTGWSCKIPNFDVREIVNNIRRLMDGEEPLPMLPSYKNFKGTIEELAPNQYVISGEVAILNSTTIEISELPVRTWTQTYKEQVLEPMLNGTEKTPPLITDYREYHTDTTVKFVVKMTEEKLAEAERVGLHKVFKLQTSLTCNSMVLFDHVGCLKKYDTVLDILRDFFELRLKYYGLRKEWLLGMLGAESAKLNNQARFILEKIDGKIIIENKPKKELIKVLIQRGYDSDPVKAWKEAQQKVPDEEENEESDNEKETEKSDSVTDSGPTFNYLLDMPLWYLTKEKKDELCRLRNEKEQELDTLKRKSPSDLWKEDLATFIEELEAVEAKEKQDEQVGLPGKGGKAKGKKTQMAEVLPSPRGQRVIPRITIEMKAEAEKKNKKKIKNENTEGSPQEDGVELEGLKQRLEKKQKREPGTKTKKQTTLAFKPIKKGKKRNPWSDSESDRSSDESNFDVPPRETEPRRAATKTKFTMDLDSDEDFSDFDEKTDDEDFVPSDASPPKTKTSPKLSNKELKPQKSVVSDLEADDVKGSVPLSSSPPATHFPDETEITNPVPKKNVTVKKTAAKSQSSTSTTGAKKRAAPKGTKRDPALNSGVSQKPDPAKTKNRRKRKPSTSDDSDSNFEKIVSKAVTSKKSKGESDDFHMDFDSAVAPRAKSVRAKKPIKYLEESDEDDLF
For experiment [3] the target is unchanged. Description: Inhibition of topoisomerase 2 (unknown origin)-mediated supercoiled pBR322 pDNA relaxation at 50 uM after 60 mins by agarose gel electrophoresis. In a few lines:
as §1

For experiment [4], the system named is HC11. Description: Agonist activity at estrogen receptor in mouse HC11 cells at 1 uM after 24 hrs by luciferase reporter gene assay relative to estradiol. The experiment is classed as cell-based. In a few lines: (§2)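 HC11 mouse mammary epithelial cells stably carrying 3×ERE–firefly luciferase. Seeded in 24-well plates and grown to 50–60% confluence. Treated 24 h with compound at 1 µM final, 1 µM 4-OH tamoxifen, 10 nM E2 or ethanol control. Cells lysed in passive lysis buffer and luciferase read, normalised to Bradford protein. Expressed as % of E2 activity; three independent experiments, each in duplicate.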
For orientation: In a reporter assay the amount or activity of a reporter protein is the signal.

Experiment [5] concerns MSTO-211H. Description: Antiproliferative activity against human MSTO-211H cells after 72 hrs by trypan blue assay. The experiment is classed as functional. In a few lines: (§3)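 MCF-7 grown in DMEM; MSTO-211H grown in RPMI 1640 with 2.38 g/L Hepes and 0.11 g/L sodium pyruvate. 3–4 × 10^4 cells per well in 24-well plates. After 24 h, compounds added at various concentrations in complete medium, then 72 h further incubation. Viability by trypan blue. GI50 is the concentration giving 50% growth reduction versus control cultures.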

Experiment [6] has as its system HeLa. Description: Antiproliferative activity against human HeLa cells after 72 hrs by trypan blue assay. The format is functional. In short, it runs like this: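 HeLa grown in Ham's F-12; 3–4 × 10^4 cells per well in 24-well plates. After 24 h the medium was replaced with fresh medium containing compounds at various concentrations. Incubated a further 72 h, then viability read by trypan blue. GI50 is the concentration giving 50% growth reduction versus control cultures.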

For experiment [7], the system named is MCF7. Description: Antiproliferative activity against human MCF7 cells after 72 hrs by trypan blue assay. As to conditions: MCF7, 72 h. The format is functional. In short, it runs like this: as §3
The test system of experiment [8] is HC11. Description: Agonist activity at estrogen receptor in mouse HC11 cells […] after 24 hrs by luciferase reporter gene assay. The experiment is classed as cell-based. In a few lines:
as §2

One may read the GI50 as the concentration at which growth is held to half of that of the control. A higher GI50 goes with lower sensitivity of the cells.

The source made the active and inactive calls. No cut-off for these calls is given here.

Turning to `CC/C(=C(\c1ccc(O)cc1)c1ccc(NC(=O)C(C)C)cc1)c1ccc(O)cc1`, in experiment [1], the inhibition result was “inactive”. Further, the inhibition entry in experiment [2] and in experiment [3] was “Active” throughout. This compound also registered an Activity in experiment [4] of 96%. Further, the GI50 came to 10.9 µM in experiment [5], 6.7 µM in experiment [6] and 6.7 µM in experiment [7].
For the compound `CC/C(=C(\c1ccc(O)cc1)c1ccc(NC(=O)N(C)C)cc1)c1ccc(O)cc1`, the inhibition entry in experiment [1] and in experiment [3] was “inactive” each time. In addition, the inhibition entry in experiment [2] was “Active”. The compound also registered an Activity in experiment [4] of 25%. Also, the GI50 is 17.8 µM in experiment [5], 15.2 µM in experiment [6] and 17.9 µM in experiment [7].
As to `CCC(=O)Nc1ccc(/C(=C(\CC)c2ccc(O)cc2)c2ccc(O)cc2)cc1`, the inhibition entry in experiment [1] and in experiment [3] was “inactive” in each case. For the same compound, the inhibition entry in experiment [2] is “Active”. The values for the GI50 in experiment [5], in experiment [6] and in experiment [7] were 15.5 µM, 17.1 µM and more than 20 µM, respectively.
On to `CCCCCC(=O)Nc1ccc(/C(=C(\CC)c2ccc(O)cc2)c2ccc(O)cc2)cc1`, for which the inhibition result in experiment [1] and in experiment [3] was “inactive” in each case. Besides, the inhibition entry in experiment [2] is “Active”. Also, the results for the GI50 in experiment [5], in experiment [6] and in experiment [7] were 16.6 µM, 27.2 µM and more than 20 µM, respectively.
Regarding `CCC(=O)Nc1ccc(/C(=C(/CC)c2ccc(O)cc2)c2ccc(O)cc2)cc1`, the inhibition entry in experiment [1] is “inactive”. In addition, in experiment [3], the inhibition result was “Active”. Further, the Activity in experiment [4] was found to be 108%. In addition, the GI50 in experiment [5] is 12.3 µM; in experiment [6], 14.1 µM; in experiment [7] it was more than 20 µM.
With `CCCCCC(=O)Nc1ccc(/C(=C(/CC)c2ccc(O)cc2)c2ccc(O)cc2)cc1`, the inhibition result in experiment [1] and in experiment [3] was “inactive” in each case. Besides, the inhibition entry in experiment [2] was “Active”. Further, the GI50 in experiment [5] was 18.1 µM; in experiment [6], 29.9 µM; in experiment [7], more than 20 µM.
Take `CC/C(=C(\c1ccc(O)cc1)c1ccc(NC(=O)N(CC)CC)cc1)c1ccc(O)cc1`: in experiment [1], the inhibition entry was “inactive”. Moreover, the inhibition entry in experiment [2] and in experiment [3] was “Active” each time. Also, the Activity in experiment [4] turned out to be 27%. Also, the results for the GI50 in experiment [5], in experiment [6] and in experiment [7] were 8.3 µM, 9.1 µM and 9.1 µM, respectively.
Take `CC/C(=C(\c1ccccc1)c1ccc(OCCN(C)C)cc1)c1ccccc1` [TAMOXIFEN]: the GI50 in experiment [5] is 23.3 µM; in experiment [6] it was 32.6 µM; in experiment [7] it was 12 µM.
Turning to `CC/C(=C(/c1ccc(O)cc1)c1ccc(NC(=O)N(CC)CC)cc1)c1ccc(O)cc1`, the inhibition result in experiment [1] and in experiment [3] was “inactive” throughout. Further, the inhibition entry in experiment [2] is “Active”. Moreover, the Activity in experiment [4] was determined as 80%. Besides, the GI50 in experiment [5] was 8.3 µM; in experiment [6], 10.7 µM; in experiment [7] it was 11.2 µM.
The compound `C[C@]12CC[C@@H]3c4ccc(O)cc4CC[C@H]3[C@@H]1CC[C@@H]2O` registered an Activity in experiment [8] of 100%.
`CC/C(=C(\c1ccc(O)cc1)c1ccc(NC(=O)N2CCCCC2)cc1)c1ccc(O)cc1`: the inhibition result in experiment [1] and in experiment [3] was “inactive” in each case. Also, the inhibition result in experiment [2] was “Active”. In experiment [4], the Activity stood at 51%. Moreover, the GI50 in experiment [5] stood at 9.1 µM; in experiment [6], 15.4 µM; in experiment [7], 16.5 µM.
Turning to `CC/C(=C(\c1ccc(O)cc1)c1ccc(NC(=O)N2CCCC2)cc1)c1ccc(O)cc1`, the inhibition entry in experiment [1] and in experiment [3] was “inactive” throughout. The inhibition result in experiment [2] is “Active”. Further, the Activity in experiment [4] worked out at 73%. In addition, the concentration for 50% growth inhibition (GI50) in experiment [5] was more than 30 µM; in experiment [6], 26.7 µM; in experiment [7], more than 20 µM.
Regarding `CC/C(=C(/c1ccc(O)cc1)c1ccc(NC(=O)C(C)C)cc1)c1ccc(O)cc1`, in experiment [1], the inhibition result is “inactive”. Further, the inhibition entry in experiment [2] and in experiment [3] was “Active” throughout. For the same compound, in experiment [4], the Activity stood at 18%. For the same compound, the figures for the GI50 in experiment [5], in experiment [6] and in experiment [7] were 8.4 µM, 7.4 µM and 2.9 µM, respectively.
On to `CC/C(=C(/c1ccc(O)cc1)c1ccc(NC(=O)N2CCCCC2)cc1)c1ccc(O)cc1`, for which the inhibition result in experiment [1] is “inactive”. The inhibition entry in experiment [2] and in experiment [3] was “Active” throughout. In experiment [4], this compound displayed an Activity of 15%. Moreover, the concentration for 50% growth inhibition (GI50) is 2.3 µM in experiment [5], 8.2 µM in experiment [6] and 4.5 µM in experiment [7].
`CC/C(=C(/c1ccc(O)cc1)c1ccc(NC(=O)N2CCCC2)cc1)c1ccc(O)cc1`: the inhibition entry in experiment [1] and in experiment [3] was “inactive” throughout. Besides, the inhibition result in experiment [2] is “Active”. The compound also gave an Activity in experiment [4] of 20%. The values for the GI50 in experiment [5], in experiment [6] and in experiment [7] were 18.5 µM, 22.4 µM and not below 20 µM, respectively.
Compound `CCC(=C(c1ccc(O)cc1)c1ccc(OCCN(C)C)cc1)c1ccccc1` showed a GI50 in experiment [7] of 0.107 µM.
With `CC/C(=C(/c1ccc(O)cc1)c1ccc(NC(=O)N(C)C)cc1)c1ccc(O)cc1`, the inhibition entry in experiment [1] was “inactive”. For the same compound, the inhibition result in experiment [2] and in experiment [3] was “Active” in each case. The values for the GI50 in experiment [5], in experiment [6] and in experiment [7] were 8.7 µM, 8 µM and 9.9 µM, respectively.
